Source: ChEMBL document CHEMBL5046317, “Diminishing GSH-Adduct Formation of Tricyclic Diazepine-based Mutant IDH1 Inhibitors” (ACS Med Chem Lett, 2022)
In brackets after ≈: the same amount, converted by molar mass.

Assays:
MOG-G-UVW = assay: Antiproliferative activity against human MOG-G-UVW cells assessed as inhibition of cell proliferation incubated for 72 hrs by cell titer-Glo assay; format: functional, cell-based
P-gp (ABCB1) = P-gp (ABCB1) (Homo sapiens, UniProt P08183); assay: Substrate activity at P-gp (unknown origin) transfected in LLC-PK1 cells expressing human MDR1 gene assessed as efflux ratio of permeability across basolateral to apical membrane at 0.1 uM; format: ADME, cell-based
P-gp (ABCB1), sequence (P08183 whole entry): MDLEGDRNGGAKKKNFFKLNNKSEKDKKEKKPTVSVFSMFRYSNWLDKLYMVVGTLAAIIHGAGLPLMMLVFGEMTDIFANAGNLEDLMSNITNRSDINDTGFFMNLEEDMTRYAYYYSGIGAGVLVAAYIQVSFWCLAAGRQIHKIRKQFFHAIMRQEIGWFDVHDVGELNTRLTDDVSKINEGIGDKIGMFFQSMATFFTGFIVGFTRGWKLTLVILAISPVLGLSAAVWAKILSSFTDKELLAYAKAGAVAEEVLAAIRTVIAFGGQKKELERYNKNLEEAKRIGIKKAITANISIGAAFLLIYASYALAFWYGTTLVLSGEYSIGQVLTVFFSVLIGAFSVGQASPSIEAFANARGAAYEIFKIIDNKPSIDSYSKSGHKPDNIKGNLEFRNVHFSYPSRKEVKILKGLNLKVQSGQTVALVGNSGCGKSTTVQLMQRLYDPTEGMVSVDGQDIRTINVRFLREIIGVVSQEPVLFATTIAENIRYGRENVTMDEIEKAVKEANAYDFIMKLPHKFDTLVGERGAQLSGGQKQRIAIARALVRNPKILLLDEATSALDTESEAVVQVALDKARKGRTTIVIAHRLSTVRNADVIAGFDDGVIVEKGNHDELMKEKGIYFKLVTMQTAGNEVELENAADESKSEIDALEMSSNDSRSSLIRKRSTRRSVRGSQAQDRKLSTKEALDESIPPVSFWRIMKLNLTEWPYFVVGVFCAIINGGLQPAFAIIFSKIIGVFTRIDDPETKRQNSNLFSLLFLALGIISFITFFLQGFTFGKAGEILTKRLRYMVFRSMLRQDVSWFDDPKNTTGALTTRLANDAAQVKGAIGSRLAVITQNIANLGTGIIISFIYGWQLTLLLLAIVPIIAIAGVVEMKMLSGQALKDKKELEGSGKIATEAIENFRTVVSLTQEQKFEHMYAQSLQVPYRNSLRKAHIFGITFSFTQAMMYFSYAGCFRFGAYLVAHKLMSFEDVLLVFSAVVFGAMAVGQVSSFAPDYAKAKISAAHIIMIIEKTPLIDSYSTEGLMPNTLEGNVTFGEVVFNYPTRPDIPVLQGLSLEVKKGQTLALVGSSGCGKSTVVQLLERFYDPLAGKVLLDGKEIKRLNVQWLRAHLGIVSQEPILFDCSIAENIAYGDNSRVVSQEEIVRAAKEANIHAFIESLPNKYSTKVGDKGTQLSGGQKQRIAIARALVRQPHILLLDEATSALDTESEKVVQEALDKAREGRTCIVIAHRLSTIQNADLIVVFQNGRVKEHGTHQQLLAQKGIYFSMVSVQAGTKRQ

[1] = target: Isocitrate dehydrogenase [NADP] cytoplasmic (Homo sapiens, UniProt O75874, R132H); assay: Inhibition of IDH1 R132H mutant (unknown origin) assessed as reduction in NADPH consumption using alpha-KG as substrate incubated for 60 mins by Kinase-GLO reagent based assay
Isocitrate dehydrogenase [NADP] cytoplasmic (Homo sapiens, UniProt O75874, R132H), sequence (O75874 2-414 R132H limits assumed): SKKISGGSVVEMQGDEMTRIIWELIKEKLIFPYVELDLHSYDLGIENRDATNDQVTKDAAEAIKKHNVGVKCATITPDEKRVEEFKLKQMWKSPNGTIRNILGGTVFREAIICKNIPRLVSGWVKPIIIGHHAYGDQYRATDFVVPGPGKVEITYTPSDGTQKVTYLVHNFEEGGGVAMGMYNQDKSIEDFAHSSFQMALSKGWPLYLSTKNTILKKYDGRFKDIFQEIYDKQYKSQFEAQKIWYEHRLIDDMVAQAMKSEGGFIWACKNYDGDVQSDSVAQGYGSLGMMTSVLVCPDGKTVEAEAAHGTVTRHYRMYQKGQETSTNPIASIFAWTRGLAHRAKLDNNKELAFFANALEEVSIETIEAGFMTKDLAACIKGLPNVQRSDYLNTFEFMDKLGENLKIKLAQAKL

[2] = Metabolic stability in human liver microsomes assessed as intrinsic clearance; format: ADME, Microsome; conditions: read-out: CLH
[3] = Drug metabolism in dog liver microsomes assessed as glutathione-adduct formation measured after 60 mins in presence of NADPH; format: ADME, Canis lupus familiaris, Microsome; conditions: 1 h
[4] = Half life in dog at 2 mg/kg, iv measured up to 24 hrs by LC-MS/MS analysis; format: ADME, organism-based, Canis lupus familiaris; conditions: in vivo
Method in brief: (§1)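 Single-dose PK in rat and dog. Rat received 0.5 mg/kg IV and 1 mg/kg PO; dog received 2 mg/kg IV and 10 mg/kg PO. Parameters derived: terminal t1/2, Vd, clearance and oral bioavailability F.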

[5] = Oral bioavailability in rat 1 mg/kg measured up to 24 hrs by LC-MS/MS analysis; format: ADME, organism-based; conditions: in vivo; method in brief: as §1
[6] = Volume of distribution in dog at 2 mg/kg, iv measured up to 24 hrs by LC-MS/MS analysis; format: ADME, organism-based, Canis lupus familiaris; conditions: in vivo; method in brief: as §1
[7] = Half life in rat at 0.5 mg/kg, iv measured up to 24 hrs by LC-MS/MS analysis; format: ADME, organism-based; conditions: in vivo; method in brief: as §1
[8] = Solubility of the compound at pH 6.5; format: physicochemical; conditions: buffer
[9] = Permeability of the compound in pig LLC-PK1 cells expressing MDR1; format: ADME, cell-based, Sus scrofa; conditions: read-out: permeability
[10] = Solubility of the compound at pH 7; format: physicochemical; conditions: buffer
[11] = Volume of distribution in rat at 0.5 mg/kg, iv measured up to 24 hrs by LC-MS/MS analysis; format: ADME, organism-based; conditions: in vivo; method in brief: as §1
[12] = Clearance in rat at 0.5 mg/kg, iv measured up to 24 hrs by LC-MS/MS analysis; format: ADME, organism-based; conditions: in vivo; method in brief: as §1
[13] = Solubility of the compound at pH 2; format: physicochemical; conditions: buffer
[14] = Distribution coefficient, logD of compound at pH 7.4 by HPLC analysis; format: physicochemical; conditions: octanol/water
[15] = Clearance in dog at 2 mg/kg, iv measured up to 24 hrs by LC-MS/MS analysis; format: ADME, organism-based, Canis lupus familiaris; conditions: in vivo; method in brief: as §1
[16] = Oral bioavailability in dog 10 mg/kg measured up to 24 hrs by LC-MS/MS analysis; format: ADME, organism-based, Canis lupus familiaris; conditions: in vivo; method in brief: as §1
[17] = test system: P-gp (Mdr1) (Rattus norvegicus); assay: Substrate activity at rat P-gp transfected in […]-MDR1 expressing Mdr1 gene assessed as efflux ratio of permeability across basolateral to apical membrane at 0.1 uM
Cytochrome P450 3A4 = Cytochrome P450 3A4 (Homo sapiens, UniProt P08684); assay: Inhibition of CYP3A4 (unknown origin); format: ADME
Cytochrome P450 3A4, sequence (P08684 whole entry): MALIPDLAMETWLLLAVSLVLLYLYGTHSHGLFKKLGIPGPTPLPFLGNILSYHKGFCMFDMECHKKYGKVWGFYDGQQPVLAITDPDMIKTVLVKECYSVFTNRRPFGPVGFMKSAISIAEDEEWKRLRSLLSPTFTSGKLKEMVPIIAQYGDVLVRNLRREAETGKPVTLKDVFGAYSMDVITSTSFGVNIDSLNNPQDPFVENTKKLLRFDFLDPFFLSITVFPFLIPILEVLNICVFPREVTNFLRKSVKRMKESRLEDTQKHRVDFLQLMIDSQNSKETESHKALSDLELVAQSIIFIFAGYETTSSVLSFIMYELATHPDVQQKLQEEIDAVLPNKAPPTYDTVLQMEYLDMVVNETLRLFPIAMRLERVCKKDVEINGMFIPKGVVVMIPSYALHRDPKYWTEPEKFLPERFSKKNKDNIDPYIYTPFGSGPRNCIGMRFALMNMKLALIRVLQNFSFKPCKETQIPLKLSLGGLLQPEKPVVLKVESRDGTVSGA

[18] = target: T1, Nuclear receptor subfamily 1 group I member 2 (Homo sapiens, UniProt O75469); assay: Inhibition of PXR (unknown origin)
T1 sequence (O75469 whole entry): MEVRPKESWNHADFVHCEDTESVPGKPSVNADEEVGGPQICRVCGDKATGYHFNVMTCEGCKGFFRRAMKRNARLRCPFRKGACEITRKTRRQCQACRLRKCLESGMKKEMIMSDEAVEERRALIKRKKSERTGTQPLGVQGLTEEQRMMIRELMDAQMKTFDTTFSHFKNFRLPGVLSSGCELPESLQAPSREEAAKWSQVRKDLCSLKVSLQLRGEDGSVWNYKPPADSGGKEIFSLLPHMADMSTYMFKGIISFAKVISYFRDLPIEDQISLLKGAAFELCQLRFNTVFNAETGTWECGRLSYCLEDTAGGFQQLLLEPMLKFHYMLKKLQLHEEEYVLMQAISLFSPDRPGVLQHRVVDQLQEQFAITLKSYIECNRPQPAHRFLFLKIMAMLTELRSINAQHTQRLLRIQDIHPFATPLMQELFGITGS

[19] = target: Isocitrate dehydrogenase [NADP] cytoplasmic (Homo sapiens, UniProt O75874); assay: Inhibition of IDH1 (unknown origin)
Isocitrate dehydrogenase [NADP] cytoplasmic (Homo sapiens, UniProt O75874), sequence (O75874 whole entry): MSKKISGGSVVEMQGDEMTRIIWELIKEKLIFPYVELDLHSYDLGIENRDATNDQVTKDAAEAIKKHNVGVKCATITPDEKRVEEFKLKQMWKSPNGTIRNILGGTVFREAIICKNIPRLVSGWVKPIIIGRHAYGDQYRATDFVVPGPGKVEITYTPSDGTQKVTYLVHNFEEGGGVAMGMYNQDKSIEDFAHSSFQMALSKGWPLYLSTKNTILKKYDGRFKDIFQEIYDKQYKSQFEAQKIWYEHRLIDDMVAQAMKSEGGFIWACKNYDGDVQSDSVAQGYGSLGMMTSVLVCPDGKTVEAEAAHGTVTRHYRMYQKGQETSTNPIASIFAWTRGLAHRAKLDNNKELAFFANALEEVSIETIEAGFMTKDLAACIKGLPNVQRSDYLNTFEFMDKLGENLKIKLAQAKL

[20] = target: T2, Isocitrate dehydrogenase [NADP], mitochondrial (Homo sapiens, UniProt P48735); assay: Inhibition of IDH2 (unknown origin)
T2 sequence (P48735 whole entry): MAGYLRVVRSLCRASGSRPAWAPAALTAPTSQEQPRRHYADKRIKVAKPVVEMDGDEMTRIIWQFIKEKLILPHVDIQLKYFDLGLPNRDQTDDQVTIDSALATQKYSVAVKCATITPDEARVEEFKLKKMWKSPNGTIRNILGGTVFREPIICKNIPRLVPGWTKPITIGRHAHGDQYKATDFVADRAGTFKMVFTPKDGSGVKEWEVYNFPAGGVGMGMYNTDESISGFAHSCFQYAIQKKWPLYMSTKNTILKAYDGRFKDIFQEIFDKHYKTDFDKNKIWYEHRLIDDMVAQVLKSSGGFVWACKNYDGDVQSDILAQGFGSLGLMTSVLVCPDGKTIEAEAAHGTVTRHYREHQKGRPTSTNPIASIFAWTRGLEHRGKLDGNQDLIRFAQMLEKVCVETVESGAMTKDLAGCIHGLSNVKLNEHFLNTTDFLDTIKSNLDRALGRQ

Compound | IC50 (MOG-G-UVW) | efflux ratio at 0.1 µM (P-gp (ABCB1)) | IC50 [1] | CLint scaled [2] | further results
CC(C)O[C@H]1CC[C@H](C(=O)N2Cc3cc(F)cnc3Nc3ccc(N4CC5CCC4CO5)cc32)CC1 (some centres not stated) | 18.2 nM | 2.9 | 21.2 nM | – | –
CC(C)O[C@H]1CC[C@H](C(=O)N2Cc3cccnc3Nc3cnc(C4COCCO4)cc32)CC1 (some centres not stated) | 581 nM | 3.7 | 181 nM | 20 mL/min/kg | –
O=C(C1CCN(CC(F)(F)F)CC1)N1Cc2cc(F)cnc2Nc2ccc(N3C[C@@H]4C[C@H]3CO4)cc21 | 42.4 nM | 2.2 | 8.7 nM | 33 mL/min/kg | –
COC1C[C@H]2CC[C@@H](C1)N2c1ccc2c(c1)N(C(=O)C1CCN(CC(F)(F)F)CC1)Cc1cccnc1N2 (some centres not stated) | 61 nM | – | 15.6 nM | – | –
CC(C)O[C@H]1CC[C@H](C(=O)N2Cc3cccnc3Nc3cnn(CC4CCOCC4)c32)CC1 | 5020 nM | – | 1390 nM | – | –
CC(C)O[C@H]1CC[C@H](C(=O)N2Cc3cccnc3Nc3ccc(C4COCCO4)cc32)OC1 (some centres not stated) | 88.5 nM | 1.1 | – | 34 mL/min/kg | Activity [3]: 7%
CC(C)O[C@H]1CC[C@H](C(=O)N2Cc3cccnc3Nc3cc(F)c(C4COCCO4)cc32)OC1 (some centres not stated) | 53.6 nM | 1.2 | 32.5 nM | 58 mL/min/kg | half-life [4]: 6 h; bioavailability [5]: 100%; Vd [6]: 5.1 L/kg; half-life [7]: 1.1 h; solubility [8]: 154 µM (≈ 72.6 µg/mL); Papp [9]: 38.7 ×10⁻⁶ cm/s; solubility [10]: 123 µM (≈ 58 µg/mL); Vd [11]: 3.7 L/kg; Activity [3]: 1%; clearance [12]: 69 mL/min/kg; solubility [13]: 143 µM (≈ 67.4 µg/mL); logD [14]: 2.67; clearance [15]: 26 mL/min/kg; bioavailability [16]: 77%
CC(C)O[C@H]1CC[C@H](C(=O)N2Cc3cc(F)cnc3Nc3ccc(C4COCCO4)cc32)OC1 (some centres not stated) | 56.9 nM | 0.9 | 24.4 nM | 50 mL/min/kg | Activity [3]: 12%
CC(C)O[C@H]1CC[C@H](C(=O)N2Cc3nccnc3Nc3ccc(C4CCOCC4)cc32)CC1 | 146 nM | 1.4 | 22.4 nM | 92 mL/min/kg | –
CC(C)O[C@H]1CC[C@H](C(=O)N2Cc3cc(S(C)(=O)=O)cnc3Nc3ccc(N4CC5CCC4CO5)cc32)CC1 (some centres not stated) | > 10000 nM | – | 11200 nM | – | –
CC(C)O[C@H]1CC[C@H](C(=O)N2Cc3cccnc3Nc3ccc(N4CC5CCC4CO5)c(F)c32)CC1 (some centres not stated) | 205 nM | 3.1 | – | 210 mL/min/kg | –
CC(C)O[C@H]1CC[C@H](C(=O)N2Cc3cc(Cl)cnc3Nc3ccc(N4CC5CCC4CO5)cc32)CC1 (some centres not stated) | 95.9 nM | – | 28.7 nM | – | efflux ratio at 0.1 µM [17]: 4.6
CC(C)O[C@H]1CC[C@H](C(=O)N2Cc3cccnc3Nc3cnc(N4C[C@@H]5C[C@H]4CO5)cc32)CC1 | 261 nM | 6.6 | 116 nM | 64 mL/min/kg | –
CC(C)O[C@H]1CC[C@H](C(=O)N2Cc3cccnc3Nc3ccc(N4CC5CCC4CO5)cc32)CC1 (some centres not stated) | 17.2 nM | 3.6 | 11 nM | – | –
CC(C)O[C@H]1CC[C@H](C(=O)N2Cc3cncnc3Nc3ccc(N4C[C@@H]5C[C@H]4CO5)cc32)CC1 | 810 nM | 8.1 | 197 nM | 177 mL/min/kg | –
Cc1cnc2c(c1)CN(C(=O)[C@H]1CC[C@H](OC(C)C)CC1)c1cc(N3CC4CCC3CO4)ccc1N2 (some centres not stated) | 456 nM | 2.2 | 113 nM | – | –
O=C(C1CCc2ccccc2CC1)N1Cc2cccnc2Nc2ccc(N3CCOCC3)cc21 | 43 nM | 1.7 | > 50000 nM | 1500 mL/min/kg | IC50 (Cytochrome P450 3A4): > 5000 nM; IC50 [18]: 3200 nM; IC50 [19]: > 5000 nM
CC(C)O[C@H]1CC[C@H](C(=O)N2Cc3cc(F)cnc3Nc3ccc(-c4cnn(C)c4)cc32)OC1 | 18.3 nM | 1.2 | 4.9 nM | 51 mL/min/kg | –
CC(C)O[C@H]1CC[C@H](C(=O)N2Cc3cc(F)cnc3Nc3ccc(N4C[C@H]5CC[C@@H]4CO5)cc32)OC1 | 8.1 nM | 1.4 | 11 nM | 22 mL/min/kg | –
CC(C)O[C@H]1CC[C@H](C(=O)N2Cc3cccnc3Nc3cc(F)c(N4CC5CCC4CO5)cc32)CC1 (some centres not stated) | 36.2 nM | 2.5 | – | 124 mL/min/kg | –
CC(C)O[C@H]1CC[C@H](C(=O)N2c3cc(N4C[C@@H]5C[C@H]4CO5)ccc3Nc3ncccc3C2C)CC1 (some centres not stated) | 88.6 nM | 3.4 | 25.3 nM | 143 mL/min/kg | –
CC(C)O[C@H]1CC[C@H](C(=O)N2Cc3cccnc3Nc3ccc(N4C[C@@H]5C[C@H]4CO5)cc32)CC1 | 60.6 nM | – | – | 34 mL/min/kg | –
CC(C)O[C@H]1CC[C@H](C(=O)N2Cc3cccnc3Nc3ccc(N4CC5(CCCOC5)C4)cc32)CC1 | 119 nM | – | – | – | –
CC(C)O[C@H]1CC[C@H](C(=O)N2Cc3cccnc3Nc3ccc(N4CCOCC4)cc32)CC1 | 64.4 nM | – | 34.9 nM | – | –
CC(C)O[C@H]1CC[C@H](C(=O)N2Cc3cccnc3Nc3ccc(N4C[C@H]5CC[C@@H]4CO5)cc32)OC1 | 17.8 nM | – | 21.6 nM | 21 mL/min/kg | IC50 (Cytochrome P450 3A4): 1000 nM; IC50 [20]: > 50000 nM; IC50 [18]: 18000 nM; IC50 [19]: > 50000 nM
